Measured values: ChEMBL document CHEMBL1142150, “Inhibitors of nonhousekeeping functions of the apicoplast defy delayed death in Plasmodium falciparum” (Antimicrob Agents Chemother, 2007)
In brackets after ≈: the same amount, converted by molar mass. Activity calls are given as the source filed them. The calls are words filed in the database; no cut-off is given here.

Assays:
[1] = tested on: Plasmodium falciparum; test: Reduced apicoplast genome copy number in Plasmodium falciparum FCK2 after 96 hrs; assay type: functional
[2] = tested on: Plasmodium falciparum; test: Reduced apicoplast DNA/nuclear DNA ratio in Plasmodium falciparum FCK2 at 10 uM after 72 hrs by competitive PCR; assay type: functional
[3] = tested on: Plasmodium falciparum; test: Inhibition of fatty acid biosynthesis in Plasmodium falciparum FCK2 as [1,2-14C]acetate uptake during first asexual cycle at 10 uM after 24 hrs; assay type: functional, organism-based
[4] = tested on: Plasmodium falciparum; test: Inhibition of Plasmodium falciparum FCK2 growth as [3H]hypoxanthine uptake after 48 hrs; assay type: functional, organism-based
In short: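 Ring-synchronized FCK2 in human O+ erythrocytes, 2 to 3% hematocrit, 1 to 2% initial parasitemia. Cultured 48 h with [3H]hypoxanthine and a range of inhibitor concentrations, inhibitor refreshed in new medium every 24 h, in duplicate. Cells harvested onto glass fibre filters for scintillation counting. IC50/MIC90 from nonlinear fit of parasitemia relative to untreated (100%) against log concentration.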

[5] = tested on: Plasmodium falciparum; test: Inhibition of Plasmodium falciparum FCK2 growth as [3H]hypoxanthine uptake after 96 hrs; assay type: functional, organism-based
In short: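 Ring-synchronized FCK2 at 2 to 3% hematocrit, 1 to 2% initial parasitemia, exposed to a range of inhibitor concentrations for the first 48 h only, in duplicate. [3H]hypoxanthine then added for a further 48 h, followed by harvest and scintillation counting. IC50/MIC90 from nonlinear fit of parasitemia relative to untreated (100%) against log concentration.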

[6] = tested on: Plasmodium falciparum; test: Decrease in Plasmodium falciparum FCK2 in erythrocytes at 5 uM after 84 hrs; assay type: functional, organism-based
In short: (§1)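 Ring-stage synchronized FCK2 in human O+ erythrocytes at 10% hematocrit and 3% starting parasitemia, with medium changed every 24 h. Inhibitor was present either throughout (96 h) or for the first 48 h only, in triplicate. Giemsa thin smears were read every 12 h, counting at least 10 fields of about 200 cells. Parasitemia is infected RBC over total RBC; parasites lacking an intact membrane or stained cytoplasm were scored dead.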

[7] = tested on: Plasmodium falciparum; test: Reduction in Plasmodium falciparum FCK2 in human blood cell culture after 96 hrs; assay type: functional; parameters: scale not given: the % may be the effect or the level left
In short: (§2)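 Ring-stage synchronized FCK2 (2–3% hematocrit, 1–2% parasitemia) was treated with an inhibitor dilution series for the first 48 h only, in duplicate. [3H]hypoxanthine was then added for a further 48 h (96 h total) before filter harvest and scintillation counting. Percent parasitemia was set relative to untreated controls, and IC50/MIC90 were fitted by nonlinear regression against log concentration.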

[8] = tested on: Plasmodium falciparum; test: Reduction in Plasmodium falciparum FCK2 in human erythrocyte culture after 48 hrs; assay type: functional, organism-based
In short: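 FCK2 synchronized with sorbitol, at ring stage, in O+ erythrocytes (2–3% hematocrit, 1–2% parasitemia). Cells were exposed to an inhibitor dilution series with [3H]hypoxanthine for 48 h, with fresh inhibitor every 24 h, in duplicate. Harvested onto glass-fiber filters for scintillation counting. Parasitemia was taken relative to untreated (100%), and IC50/MIC90 were fitted by nonlinear regression against log concentration.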

[9] = tested on: Plasmodium falciparum; test: Reduced apicoplast genome copy number in Plasmodium falciparum FCK2 after 48 hrs; assay type: functional
[10] = tested on: Plasmodium falciparum; test: Reduced apicoplast DNA/nuclear DNA ratio in Plasmodium falciparum FCK2 at 100 nM after 72 hrs by competitive PCR; assay type: functional, organism-based
[11] = tested on: Plasmodium falciparum; test: Reduced apicoplast DNA/nuclear DNA ratio in Plasmodium falciparum FCK2 at 25 uM after 72 hrs by competitive PCR; assay type: functional, organism-based
[12] = tested on: Plasmodium falciparum; test: Inhibition of fatty acid biosynthesis in Plasmodium falciparum FCK2 as decreased [1,2-14C]acetate uptake at 10 uM after 2 hrs; assay type: functional, organism-based
[13] = tested on: Plasmodium falciparum; test: Reduced apicoplast DNA/nuclear DNA ratio in Plasmodium falciparum FCK2 at 100 uM after 72 hrs by competitive PCR; assay type: functional
In short: (§3)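 FCK2 cultures were treated for 72 h, then saponin-lysed, and genomic DNA was kit-purified. Competitive PCR for eftu (apicoplast) and fabI (nuclear) used deletion-mutant plasmid standards diluted in calf thymus DNA, run for 25 cycles at 95/50/72°C. Products were quantified by ethidium-stained gel densitometry, and copy number was taken at equal band intensity. Groups were compared by two-tailed Student t test.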

[14] = tested on: Plasmodium falciparum; test: Decrease in Plasmodium falciparum FCK2 in erythrocytes at 50 uM after 84 hrs; assay type: functional, organism-based; in short: as §1
[15] = tested on: Plasmodium falciparum; test: Inhibition of Plasmodium falciparum FCK2 second cycle growth in erythrocytes at 48 hrs; assay type: functional, organism-based; in short: as §2
[16] = tested on: Plasmodium falciparum; test: Reduced apicoplast DNA/nuclear DNA ratio in Plasmodium falciparum FCK2 at 1 mM after 72 hrs by competitive PCR; assay type: functional, organism-based; in short: as §3
[17] = tested on: Plasmodium falciparum; test: Reduced apicoplast DNA/nuclear DNA ratio in Plasmodium falciparum FCK2 at 500 uM after 72 hrs by competitive PCR; assay type: functional, organism-based

## CCC[C@@H]1C[C@@H](C(=O)N[C@@H]([C@H]2O[C@H](SC)[C@H](O)[C@@H](O)[C@H]2O)[C@H](C)Cl)N(C)C1 [CLINDAMYCIN]
[1]
  Activity: 0.42
[2]
  Activity: 0.4
[3]
  Activity: inactive
[4]
  IC50: 288 µM
  MIC90: 537 µM (≈ 228 µg/mL)
[5]
  IC50: 0.0013 µM
  MIC90: 6 µM (≈ 2.55 µg/mL)
[6]
  Activity: inactive
[7]
  Activity: 10%
[8]
  Activity: inactive
[9]
  Activity: 0.65

## C/C=C/C/C=C/CCC(=O)[C@H]1O[C@H]1C(N)=O [CERULENIN]
[4]
  IC50: 15.1 µM
  MIC90: 64.9 µM (≈ 14.5 µg/mL)
[5]
  IC50: 16.9 µM
  MIC90: 52.3 µM (≈ 11.7 µg/mL)

## CC(Oc1ccc(Oc2ccc(C(F)(F)F)cn2)cc1)C(=O)O (stereo unspecified) [FLUAZIFOP]
[4]
  IC50: 1550 µM
  MIC90: 6920 µM (≈ 2260 µg/mL)
[5]
  IC50: 1480 µM
  MIC90: 5750 µM (≈ 1880 µg/mL)

## C[C@@H]1C[C@@H]([C@H](O)CC2CC(=O)NC(=O)C2)C(=O)[C@@H](C)C1 [CYCLOHEXIMIDE]
[10]
  Activity: inactive
[4]
  IC50: 0.15 µM
  MIC90: 0.73 µM (≈ 0.205 µg/mL)
[5]
  IC50: 0.1 µM
  MIC90: 0.48 µM (≈ 0.135 µg/mL)

## CC(Oc1ccc(Oc2cnc3cc(Cl)ccc3n2)cc1)C(=O)O (stereo unspecified) [QUIZALOFOP]
[4]
  IC50: 575 µM
  MIC90: 3090 µM (≈ 1070 µg/mL)
[5]
  IC50: 676 µM
  MIC90: 1950 µM (≈ 672 µg/mL)

## O=C(O)c1cc(Oc2ccc(C(F)(F)F)cc2Cl)ccc1[N+](=O)[O-] [ACIFLUORFEN]
[4]
  IC50: 525 µM
  MIC90: 871 µM (≈ 315 µg/mL)
[5]
  IC50: 457 µM
  MIC90: 692 µM (≈ 250 µg/mL)

## Oc1ccc(Cl)cc1Oc1ccc(Cl)c2cccnc12
[11]
  Activity: inactive

## Oc1cc(Cl)ccc1Oc1ccc(Cl)cc1Cl [TRICLOSAN]
[1]
  Activity: inactive
[12]
  Activity: Active
[4]
  IC50: 1.1 µM
  MIC90: 15.8 µM (≈ 4.57 µg/mL)
[5]
  IC50: 1.2 µM
  MIC90: 10.2 µM (≈ 2.95 µg/mL)
[9]
  Activity: inactive

## CN(C)[C@@H]1C(O)=C(C(N)=O)C(=O)[C@@]2(O)C(O)=C3C(=O)c4c(O)cccc4[C@@](C)(O)[C@H]3C[C@@H]12 [TETRACYCLINE]
[13]
  Activity: 0.1
[4]
  IC50: 135 µM
  MIC90: 562 µM (≈ 250 µg/mL)
[5]
  IC50: 2.19 µM
  MIC90: 26.9 µM (≈ 12 µg/mL)
[14]
  Activity: Active
[15]
  Activity: Active
[7]
  Activity: 10%
[8]
  Activity: inactive

## C[C@@H]1C[C@H]2O[C@@H]2/C=C\C=C\C(=O)Cc2c(Cl)c(O)cc(O)c2C(=O)O1 [RADICICOL]
[4]
  IC50: 7.2 µM
  MIC90: 46.8 µM (≈ 17.1 µg/mL)
[5]
  IC50: 5.6 µM
  MIC90: 60.2 µM (≈ 22 µg/mL)

## CO[C@H]1/C=C/O[C@@]2(C)Oc3c(C)c(O)c4c(O)c(c(/C=N/N5CCN(C)CC5)c(O)c4c3C2=O)NC(=O)/C(C)=C\C=C\[C@H](C)[C@H](O)[C@@H](C)[C@@H](O)[C@@H](C)[C@H](OC(C)=O)[C@@H]1C [RIFAMPIN]
[4]
  IC50: 4.2 µM
  MIC90: 110 µM (≈ 90.2 µg/mL)
[5]
  IC50: 0.19 µM
  MIC90: 2 µM (≈ 1.65 µg/mL)
[6]
  Activity: Active
[15]
  Activity: Active
[7]
  Activity: 10%
[8]
  Activity: inactive

## CCN(CC)CCCC(C)Nc1ccnc2cc(Cl)ccc12 (stereo unspecified) [CHLOROQUINE]
[10]
  Activity: inactive
[4]
  MIC90: 0.011 µM (≈ 0.00352 µg/mL)
[5]
  MIC90: 0.011 µM (≈ 0.00352 µg/mL)

## CC(=O)CC(=O)CCC(=O)O [SUCCINYLACETONE]
[16]
  Activity: inactive
[4]
  IC50: 17800 µM
  MIC90: 58900 µM (≈ 9310 µg/mL)
[5]
  IC50: 17400 µM
  MIC90: 51300 µM (≈ 8110 µg/mL)

## O=C(N[C@H](CO)[C@H](O)c1ccc([N+](=O)[O-])cc1)C(Cl)Cl [CHLORAMPHENICOL]
[4]
  IC50: 417 µM
  MIC90: 1020 µM (≈ 331 µg/mL)
[5]
  IC50: 11.2 µM
  MIC90: 190 µM (≈ 61.6 µg/mL)
[14]
  Activity: inactive
[7]
  Activity: 10%
[8]
  Activity: inactive

## CC(Oc1ccc(Oc2ncc(C(F)(F)F)cc2Cl)cc1)C(=O)O (stereo unspecified) [HALOXYFOP]
[17]
  Activity: inactive
[4]
  IC50: 107 µM
  MIC90: 346 µM (≈ 125 µg/mL)
[5]
  IC50: 97.7 µM
  MIC90: 346 µM (≈ 125 µg/mL)
